# Measurements published in ChEMBL document CHEMBL5030552, “Computational Design of Potent D-Peptide Inhibitors of SARS-CoV-2” (J Med Chem, 2021).
# Columns and labels:
# Spike glycoprotein = Spike glycoprotein (Severe acute respiratory syndrome coronavirus 2, UniProt P0DTC2); experiment: Binding affinity to SARS-CoV-2 spike protein receptor-binding domain by biolayer interferometry (BLI) assay
# Procedure, shortened: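 BLI was run at 25 °C with shaking at 1000 rpm. His-tagged RBD (200 nM) was loaded on Ni-NTA sensors, then peptides were applied at several concentrations, and dissociation was read in baseline wells. Signals were referenced against His-tagged SUMO and RBD-only sensors. Subtracted curves were fitted for ka, kd and Kd.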
# Vero = experiment: Cytotoxicity against African green monkey Vero cells assessed as viable cells measured by MTS assay; assay type: cell-based; conditions: chlorocebus sabaeus
# Procedure, shortened: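 Vero cells (1.5 × 10⁴/well, 24 h growth) were exposed in the neutralization-assay format without virus. Peptides were twofold-diluted from 100 to 0.1953 μM from DMSO stocks diluted in PBS. Viability was read with MTS.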
# [1] = Stability of the compound in proteinase K (unknown origin) in presence of serum assessed as loss of peptide measured after 2.5 hr; assay type: ADME; conditions: read-out: Drug degradation
# SARS-CoV-2 = experiment: Antiviral activity against SARS-CoV-2 assessed as neutralization viral infection in Vero cells by measuring cytopathic effect incubated for 4 days by crystal violet staining based assay; assay type: functional, organism-based; conditions: Severe acute respiratory syndrome coronavirus 2, Vero, 96 h
SMILES,Kd (Spike glycoprotein) [nM],Activity (Vero),metabolised at 2.5 h [1] [%],IC50 (SARS-CoV-2) [nM]
CC[C@@H](C)[C@@H](N)C(=O)N[C@H](CC(N)=O)C(=O)N[C@H](CCC(N)=O)C(=O)N[C@H](Cc1ccc(O)cc1)C(=O)N[C@H](CCSC)C(=O)N[C@H](CCC(=O)O)C(=O)N[C@H](CCC(=O)O)C(=O)N[C@@H](C(=O)N[C@H](CCC(=O)O)C(=O)N[C@H](Cc1cnc[nH]1)C(=O)N[C@H](C)C(=O)N[C@H](C)C(=O)N[C@H](CO)C(=O)N[C@H](CCCNC(=N)N)C(=O)N[C@H](Cc1ccccc1)C(=O)N[C@H](C)C(=O)N[C@H](Cc1ccc(O)cc1)C(=O)N[C@H](Cc1ccccc1)C(=O)N[C@H](Cc1ccccc1)C(=O)N[C@H](Cc1ccc(O)cc1)C(=O)N[C@H](CCC(N)=O)C(=O)N[C@H](Cc1cnc[nH]1)C(=O)N[C@H](CC(C)C)C(=O)N[C@H](C)C(=O)O)[C@H](C)CC,105,,,
CC[C@@H](C)[C@@H](NC(=O)CNC(=O)[C@@H](CC(C)C)NC(=O)CNC(=O)[C@@H](CCCCN)NC(=O)CNC(=O)[C@@H](CC(=O)O)NC(=O)[C@@H](Cc1ccccc1)NC(=O)[C@H](N)CCCNC(=N)N)C(=O)N[C@H](Cc1ccc(O)cc1)C(=O)N[C@H](CCC(N)=O)C(=O)N[C@H](Cc1ccc(O)cc1)C(=O)N[C@H](CCSC)C(=O)N[C@H](CCC(=O)O)C(=O)N[C@H](CCC(=O)O)C(=O)N[C@@H](C(=O)N[C@H](CCC(=O)O)C(=O)N[C@H](Cc1cnc[nH]1)C(=O)N[C@H](C)C(=O)N[C@H](C)C(=O)N[C@H](CO)C(=O)N[C@H](CCCNC(=N)N)C(=O)N[C@H](Cc1ccccc1)C(=O)N[C@H](C)C(=O)N[C@H](Cc1ccc(O)cc1)C(=O)N[C@H](Cc1ccccc1)C(=O)N[C@H](Cc1ccccc1)C(=O)N[C@H](Cc1ccc(O)cc1)C(=O)N[C@H](CCC(N)=O)C(=O)N[C@H](Cc1cnc[nH]1)C(=O)N[C@H](CC(C)C)C(=O)N[C@H](C)C(=O)O)[C@H](C)CC,29,Non-Toxic,87.5,5760
CC[C@@H](C)[C@@H](NC(=O)[C@@H](Cc1cnc[nH]1)NC(=O)[C@H](NC(=O)[C@@H](CCC(=O)O)NC(=O)[C@@H](CCC(=O)O)NC(=O)[C@@H](CCSC)NC(=O)[C@@H](CC(C)C)NC(=O)[C@@H](C)NC(=O)[C@@H](Cc1ccc(O)cc1)NC(=O)[C@@H](CC(C)C)NC(=O)[C@@H](C)NC(=O)[C@H](NC(=O)[C@@H](CCC(N)=O)NC(=O)[C@H](N)CC(C)C)[C@H](C)O)[C@H](C)CC)C(=O)N[C@H](C)C(=O)N[C@H](C)C(=O)N[C@H](CC(C)C)C(=O)N[C@H](CCC(=O)O)C(=O)N[C@H](CCCCN)C(=O)N[C@@H](C(=O)N[C@H](Cc1c[nH]c2ccccc12)C(=O)N[C@@H](C(=O)N[C@H](C)C(=O)N[C@H](CC(C)C)C(=O)N[C@H](CCCNC(=N)N)C(=O)N[C@H](Cc1cnc[nH]1)C(=O)N[C@H](CCC(N)=O)C(=O)N[C@H](Cc1ccc(O)cc1)C(=O)N[C@@H](C(=O)O)[C@H](C)O)[C@H](C)O)[C@H](C)O,31,Non-Toxic,82.9,6560
